Data on twelve molecules can be found in publication PMC4532391 (Biochemistry, 2015).

No end group written: not given here.

For test [1], the target named is T1, αMI-domain (Homo sapiens, UniProt P11215). As to conditions: covalently coupled to the cellulose membrane; cited from earlier work.
Another test deals with U937 monocytic cells. Kind of test: Chemotaxis of U937 cells towards an agarose drop on coverslips. In kind it is cell-based, human. As to conditions: agarose gel with 15 μg/mL LL-37; 2 h at 37 °C. The essentials: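 U937 cells on 22 × 22 mm coverslips. A 10 μL drop of 1% agarose in HBSS, with LL-37 at 15 μg/mL final, sits ~1.5 mm from one corner; a control agarose drop sits in the opposite corner; both polymerise 5 min. Coverslips are submerged in RPMI 1640/10% FBS. 5 × 10^4 cells are loaded centrally, then 2 h at 37 °C, 5% CO2. Migration photographed at 2 mm intervals (20× objective); blocking variant uses anti-αM mAb 44a.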

Test [2] concerns αMβ2-expressing HEK293 cells. In words: Transwell migration of αMβ2-expressing HEK293 cells. The conditions noted are these: concentration-dependent, 16 h at 37 °C. It is filed as cell-based. An outline of the steps:
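Transwell, 5 μm pores: 3 × 10^5 αMβ2-HEK293 cells in the upper chamber, LL-37 (0.1–2 μg/mL) below, 16 h at 37 °C. Cells on the filter underside are fixed with paraformaldehyde, hematoxylin-stained and counted (mean cells/view ± standard error, ≥3 experiments). Blocking: 15 min pretreatment with 20 μg/mL anti-αM 44a, anti-β2 IB4 or non-inhibitory OKM1, LL-37 at 0.5 μg/mL. Medium-alone control.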

The test system of test [3] is macrophages isolated from αMβ2-deficient mice. In words: Transwell migration of thioglycolate-elicited peritoneal macrophages. In kind it is cell-based. The conditions noted are these: 90 min, LL-37 1 μg/mL, fMLP 100 nM. The essentials: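 Thioglycolate-elicited peritoneal monocyte/macrophages from wild-type and αMβ2-deficient mice, purified by anti-F4/80-PE selection. Placed in Transwell inserts with chemoattractant below: LL-37 1 μg/mL or fMLP 100 nM. Allowed to migrate 90 min.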

For another test, the system named is αMβ2 on neutrophils. Kind of test: Flow cytometry of the activation-dependent CBRM1/5 epitope on neutrophils. In kind it is cell-based, human. The essentials: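 Human blood neutrophils, isolated sterilely, at 10^6 per 0.1 mL in HBSS/0.1% BSA. Exposed 5 min at 22 °C to LL-37 (0.5–10 μg/mL) or fMLP (200 nM). Then Alexa 488-conjugated activation-dependent mAb CBRM1/5, 30 min on ice. Epitope-positive cells counted by flow cytometry. Some samples pretreated with NIF (1 μg/mL) before LL-37 at 4 or 10 μg/mL.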

The target of test [4] is T1, αMI-domain. It is filed as binding.

T1 sequence (P11215 139-331): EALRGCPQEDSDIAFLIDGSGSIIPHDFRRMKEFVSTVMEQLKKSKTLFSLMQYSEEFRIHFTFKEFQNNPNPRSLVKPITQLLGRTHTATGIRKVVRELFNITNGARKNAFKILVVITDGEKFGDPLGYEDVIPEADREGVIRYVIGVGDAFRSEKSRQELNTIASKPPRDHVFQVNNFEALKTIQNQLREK

YSMKKTTMKIIPFNRLTIG [P2]: the “αMI-domain binding of the cellulose-coupled peptide” value at αMI-domain [1] was “bound the αMI-domain”.

For the molecule “LLGDFFRKSKEKIGKEFKRIVQRIKDFLRNLVPRTES [LL-37]”, in the test on U937 monocytic cells, the “chemotactic response of U937 cells” value is on record as “induced a chemotactic response”. Moreover, the “LL-37 concentrations at which migration occurred” value in test [2] was 0.1 to 2 µg/mL. Moreover, the “migration of macrophages from αMβ2-deficient mice” value in test [3] is recorded as “did not induce migration”. Further, in the test on αMβ2 on neutrophils (10 μg/mL LL-37 versus fMLP 200 nM), the “number of cells expressing the activation epitope compared with fMLP” value was “slightly higher”. For the same molecule, in the test with αMβ2 on neutrophils (LL-37 0.5–10 μg/mL, 5 min at 22 °C, mAb CBRM1/5-Alexa 488, FACS), the “expression of the CBRM1/5 activation epitope on neutrophils” value is reported as “induced expression of the CBRM1/5 epitope in a concentration-dependent manner”.

In turn, RKLRSLWRR [RKLRSLWRR] had an IC50 against αMI-domain [4] of 2.5 ± 0.2 µM.

At αMI-domain [4], TMKIIPFNRLTIG [P2-C] returned an IC50 of 30 ± 2.5 µM.

Molecule SVNKYRGTAGNA [SVNKYRGTAGNA] showed an IC50 on αMI-domain [4] of 93 ± 11 µM.

The molecule `CC(C)C[C@H](NC(=O)[C@H](CC(C)C)NC(=O)[C@H](CCCNC(=N)N)NC(=O)[C@@H](N)CC(N)=O)C(=O)N[C@@H](CC(C)C)C(=O)N[C@H](C(=O)NCC(=O)O)[C@@H](C)O` [NRLLLTG] yielded an IC50 on αMI-domain [4] of 110 ± 16 µM.

Molecule GRLPMPW [GRLPMPW] came in with an IC50 at αMI-domain [4] of 36 ± 7 µM.

Molecule QVLRIRKRA [QVLRIRKRA] had an IC50 on αMI-domain [4] of 8.4 ± 0.5 µM.

Turning to LQLRFPRFV [LQLRFPRFV], half-maximal inhibition on αMI-domain [4] (IC50) required 10.5 ± 1.6 µM.

SSVKKYRPKYCGS [CCN1-H2]: the “αMI-domain binding of the cellulose-coupled peptide” value at αMI-domain [1] was “bound the αMI-domain”.

ARLPIWF [ARLPIWF] gave an IC50 on αMI-domain [4] of 17 ± 3 µM.

For fMLP, in test [3], the “migration of macrophages from αMβ2-deficient mice” value was “migrated”.

What is called IC50 is the concentration needed to halve the response being measured. Low readings indicate higher potency, high ones lower potency.
